Results as given in ChEMBL document CHEMBL3588785 (J Med Chem, 2015).
Converted amounts (≈) assume the structure as drawn. The source made the active and inactive calls. The calls are words filed in the database; no cut-off is given here.

Experiments:
Homo sapiens [1] = species on record: Homo sapiens; experiment: Selectivity for ERK (unknown origin) over FAK (unknown origin) at 1 uM
Method in brief: (§1)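 Panel of 125 kinases screened with compound at 1 µM; kinases inhibited above 75% were recorded.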

[2] = target: T1, Mitogen-activated protein kinase 1 (Homo sapiens, UniProt P28482); experiment: Inhibition of MEK U911-activated ERK2 (unknown origin) using Erktide as substrate preincubated with enzyme for 20 mins prior to substrate addition by RapidFire Mass Spectrometry in presence of ATP at higher concentration
[3] = target: T1, Mitogen-activated protein kinase 1; experiment: Inhibition of ERK2 in human A375 cells harboring B-RAF V600E mutant assessed as decrease in phospho-ERK2 level after 2 hrs by Cellomics ArrayScanTM VTI imaging analysis; type: cell-based, A-375
[4] = Intrinsic clearance in human liver microsomes; type: ADME; conditions: read-out: CLH
Homo sapiens [5] = species on record: Homo sapiens; experiment: Selectivity for ERK (unknown origin) over AUR-C (unknown origin) at 1 uM; method in brief: as §1
[6] = Solubility of the compound in aqueous phosphate buffer at 25 degC at pH 7.4 after 24 hrs; type: physicochemical
A-375 = experiment: Antiproliferative activity against human A375 cells harboring B-RAF V600E mutant after 72 hrs by Cellomics ArrayScanTM VTI imaging analysis; type: functional, cell-based; conditions: A-375, 72 h
[7] = target: T1, Mitogen-activated protein kinase 1; experiment: Inhibition of MEK U911-activated ERK2 (unknown origin) using Erktide as substrate preincubated with enzyme for 20 mins prior to substrate addition by RapidFire Mass Spectrometry in presence of ATP at Km concentration
[8] = target: Dual specificity mitogen-activated protein kinase kinase 1 (Homo sapiens, UniProt Q02750); experiment: Inhibition of MEK1 (unknown origin) autophosphorylation incubated with enzyme for 20 mins prior to ATP addition by ADP Glo kinase assay in presence of ATP at Km concentration
Sequence of Dual specificity mitogen-activated protein kinase kinase 1 (Q02750 whole entry): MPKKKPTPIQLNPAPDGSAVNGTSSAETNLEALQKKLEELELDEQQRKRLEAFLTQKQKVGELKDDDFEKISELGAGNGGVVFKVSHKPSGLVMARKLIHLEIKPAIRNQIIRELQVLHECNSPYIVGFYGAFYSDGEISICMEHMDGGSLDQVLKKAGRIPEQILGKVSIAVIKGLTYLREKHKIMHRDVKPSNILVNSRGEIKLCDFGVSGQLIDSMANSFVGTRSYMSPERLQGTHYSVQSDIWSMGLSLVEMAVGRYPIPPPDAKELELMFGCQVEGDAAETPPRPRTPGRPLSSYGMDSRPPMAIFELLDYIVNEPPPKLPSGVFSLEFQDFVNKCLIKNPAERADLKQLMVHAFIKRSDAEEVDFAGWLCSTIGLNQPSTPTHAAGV

Homo sapiens [9] = species on record: Homo sapiens; experiment: Selectivity for ERK (unknown origin) over FLT1 (unknown origin) at 1 uM; method in brief: as §1
[10] = 1-Octanol-aqueous phosphate buffer partition coefficient, logD of the compound at pH 7.4; type: physicochemical
Method in brief: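 Partition of compound between 1-octanol and aqueous phosphate buffer, pH 7.4; reported as distribution coefficient.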

Homo sapiens [11] = species on record: Homo sapiens; experiment: Selectivity for ERK (unknown origin) over C-RAF (unknown origin) at 1 uM; method in brief: as §1
Homo sapiens [12] = species on record: Homo sapiens; experiment: Selectivity for ERK (unknown origin) over MEK1 (unknown origin) at 1 uM; method in brief: as §1
[13] = target: T2, Mitogen-activated protein kinase; ERK1/ERK2 (Homo sapiens, UniProt P27361+P28482); experiment: Inhibition of ERK1/2 in human A375 cells harboring B-RAF V600E mutant assessed as decrease in phospho-RSK level after 2 hrs by Cellomics ArrayScanTM VTI imaging analysis; type: cell-based; conditions: a-375
Homo sapiens [14] = species on record: Homo sapiens; experiment: Selectivity for ERK (unknown origin) over AUR-B (unknown origin) at 1 uM; method in brief: as §1
Hepatocyte = experiment: Intrinsic clearance in rat hepatocytes; type: ADME, cell-based
[15] = target: Mitogen-activated protein kinase 3 (Mus musculus) (UniProt Q63844); experiment: Binding affinity to ERK1 in mouse fibroblasts assessed as half-life
Sequence of Mitogen-activated protein kinase 3 (Mus musculus) (Q63844 whole entry): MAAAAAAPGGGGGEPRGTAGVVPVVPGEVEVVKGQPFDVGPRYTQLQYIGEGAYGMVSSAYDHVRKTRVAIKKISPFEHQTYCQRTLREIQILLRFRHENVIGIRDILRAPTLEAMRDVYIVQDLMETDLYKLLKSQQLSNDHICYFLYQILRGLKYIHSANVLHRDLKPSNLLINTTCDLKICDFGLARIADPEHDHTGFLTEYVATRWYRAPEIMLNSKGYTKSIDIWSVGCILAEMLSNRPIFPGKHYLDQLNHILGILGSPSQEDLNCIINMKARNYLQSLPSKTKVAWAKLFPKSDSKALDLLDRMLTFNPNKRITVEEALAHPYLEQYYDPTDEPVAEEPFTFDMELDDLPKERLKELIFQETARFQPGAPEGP

[16] = Stability in pH 7.4 buffer assessed as drug hydrolysis; type: physicochemical
Method in brief: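 Compound held in pH 7.4 buffer alone at 37 °C, monitored over 11 hrs for hydrolysis.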

[17] = target: Mitogen-activated protein kinase 1 (Mus musculus) (UniProt P63085)
Sequence of Mitogen-activated protein kinase 1 (Mus musculus) (P63085 whole entry): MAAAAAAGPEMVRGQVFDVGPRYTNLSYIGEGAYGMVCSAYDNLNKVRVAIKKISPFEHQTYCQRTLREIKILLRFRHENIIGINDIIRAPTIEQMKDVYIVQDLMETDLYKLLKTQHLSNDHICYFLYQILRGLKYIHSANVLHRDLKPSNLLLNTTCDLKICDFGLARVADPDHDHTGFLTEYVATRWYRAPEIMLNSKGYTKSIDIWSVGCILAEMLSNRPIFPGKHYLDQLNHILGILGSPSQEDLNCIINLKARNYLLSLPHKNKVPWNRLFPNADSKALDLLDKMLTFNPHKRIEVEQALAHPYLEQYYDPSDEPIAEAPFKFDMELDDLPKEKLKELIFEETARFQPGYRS

[18] = target: T2, Mitogen-activated protein kinase; ERK1/ERK2; conditions: Calu-6, 500 nM
[19] = GSH reactivity assessed as half life
Homo sapiens [20] = species on record: Homo sapiens; experiment: Selectivity for ERK (unknown origin) over DYRK2 (unknown origin) at 1 uM; method in brief: as §1
[21] = AUC (0 to t) in mouse at 100 mg/kg, po; type: ADME, organism-based; conditions: in vivo
Homo sapiens [22] = species on record: Homo sapiens; experiment: Selectivity for ERK (unknown origin) over CDK7 (unknown origin) at 1 uM; method in brief: as §1
Homo sapiens [23] = species on record: Homo sapiens; experiment: Selectivity for ERK (unknown origin) over SRC (unknown origin) at 1 uM; method in brief: as §1
[24] = Clearance in mouse hepatocytes measured per 10^6 cells; type: ADME, cell-based, Hepatocyte; conditions: read-out: CLH
[25] = target: T1, Mitogen-activated protein kinase 1; experiment: Covalent binding to ERK2 (unknown origin) after 2 hrs by mass spectrometry
Method in brief: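 ERK2 protein incubated with compound at 3-fold molar excess over protein, room temperature, 2 hours; sample diluted 10-fold and loaded immediately for intact-mass MS.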

Homo sapiens [26] = species on record: Homo sapiens; experiment: Selectivity for ERK (unknown origin) over MET (unknown origin) at 1 uM; method in brief: as §1
Homo sapiens [27] = species on record: Homo sapiens; experiment: Selectivity for ERK (unknown origin) over TRKA (unknown origin) at 1 uM; method in brief: as §1
[28] = Stability to hydrolysis in pH 7.4 buffer measured over 11 hrs at 37 degC
Homo sapiens [29] = species on record: Homo sapiens; experiment: Selectivity for ERK (unknown origin) over CDK1 (unknown origin) at 1 uM; method in brief: as §1
Homo sapiens [30] = species on record: Homo sapiens; experiment: Selectivity for ERK (unknown origin) over IR (unknown origin) at 1 uM; method in brief: as §1
Homo sapiens [31] = species on record: Homo sapiens; experiment: Selectivity for ERK (unknown origin) over AXL (unknown origin) at 1 uM; method in brief: as §1
Homo sapiens [32] = species on record: Homo sapiens; experiment: Selectivity for ERK (unknown origin) over IGF-1R (unknown origin) at 1 uM; method in brief: as §1

SMILES | IC50 [2] [nM] | IC50 [3] [nM] | microsomal CLint [4] [µL/min/mg] | solubility at 24 h [6] [µM] | IC50 (A-375) [nM] | IC50 [7] [nM] | IC50 [8] [nM] | logD [10] | Selectivity ratio (Homo sapiens [11]) | Selectivity ratio (Homo sapiens [12]) | IC50 [13] [nM] | CLH (Hepatocyte) [µL/min/mg] | also measured
C=CC(=O)Nc1ccccc1Nc1nc(Nc2ccnn2C)ncc1Cl | 13 | 48 | 42 | 520 (≈ 192 µg/mL) | 91 | 9.9 | 120 | 2.4 | 7 | 7 | 120 | 120 | Selectivity ratio (Homo sapiens [1]): 7; Selectivity ratio (Homo sapiens [5]): 7; Selectivity ratio (Homo sapiens [9]): 7; Selectivity ratio (Homo sapiens [14]): 7
CCS(=O)(=O)Nc1ccc2[nH]nc(-c3ccncc3)c2c1 | 1800 | 10000 |  |  | > 30000 | 280 |  |  |  |  | > 30000 |  | 
C=CS(=O)(=O)N1CCc2[nH]nc(-c3ccnc(C)c3)c2C1 | 110 | 380 |  | 300 (≈ 91.3 µg/mL) | 1400 | 74 | 4900 | 1.6 | 5 | 5 | 1000 |  | Selectivity ratio (Homo sapiens [9]): 5
C=CC(=O)Nc1cnccc1Nc1nc(NC2CCOCC2)ncc1Cl | 3 | 6.7 | 13 | 150 (≈ 56.2 µg/mL) | 41 | 3.1 | > 10000 | 2.3 | 2 | 2 | 28 | > 250 | T1/2 [15]: 120 h; Stability [16]: Stable; T1/2 [17]: 54 h; inhibition [18]: Active; T1/2 [19]: 0.7 h
C=CC(=O)Nc1ccccc1Nc1nc(N[C@H]2CC[C@H](N(C)C)CC2)ncc1Cl | 90 | 72 | < 3 | 770 (≈ 320 µg/mL) | 120 | 85 | > 10000 | 0.9 | 4 | 4 | 200 | 25 | Selectivity ratio (Homo sapiens [9]): 4; Selectivity ratio (Homo sapiens [20]): 4
CC(C)Nc1cc(-c2c[nH]c(C(=O)N[C@H](CO)c3cccc(Cl)c3)c2)c(Cl)cn1 [ULIXERTINIB] |  |  |  | 8.5 (≈ 3.68 µg/mL) | 180 |  |  | > 4 |  |  |  |  | 
CCC(=O)Nc1ccccc1Nc1nc(NC2CCOCC2)ncc1Cl | 4000 | > 30000 |  |  | 6600 | 480 |  |  |  |  | > 30000 |  | 
CNC(=O)c1ccccc1Nc1cc(NC2CCOCC2)ncc1Cl |  | 7500 |  | 290 (≈ 105 µg/mL) |  | 260 | > 10000 | 2.8 |  |  | 10000 |  | 
C=CC(=O)Nc1ccccc1Nc1nc(NC2CCOCC2)ncc1C(F)(F)F | 8.5 | 22 | 38 | 59 (≈ 24 µg/mL) | 53 | 6.9 | > 10000 | 2.9 | 6 | 6 | 65 | 270 | AUC(0-t) [21]: 21 µM·h; Selectivity ratio (Homo sapiens [22]): 6; Selectivity ratio (Homo sapiens [23]): 6; Selectivity ratio (Homo sapiens [5]): 6; hepatocyte CLint [24]: 143 µL/min/1e6 cells; Selectivity ratio (Homo sapiens [14]): 6
C=CC(=O)Nc1ccccc1Nc1nc(NC2CCOCC2)ncc1Cl | 5.4 | 19 | 67 | 46 (≈ 17.2 µg/mL) | 57 | 8.5 | > 10000 | 2.7 | 4 |  | 69 | 200 | Activity [25]: Active; Stability [16]: Stable; Selectivity ratio (Homo sapiens [5]): 4; Selectivity ratio (Homo sapiens [9]): 4; T1/2 [19]: 2.53 h; Selectivity ratio (Homo sapiens [14]): 4
CNC(=O)c1ccc(F)cc1Nc1cc(NC2CCOCC2)ncc1C(F)(F)F | 380 | 2100 |  | 8.8 (≈ 3.63 µg/mL) | 3400 | 40 | > 10000 | 3.4 | 4 |  | 2400 |  | Selectivity ratio (Homo sapiens [1]): 4; Selectivity ratio (Homo sapiens [26]): 4; Selectivity ratio (Homo sapiens [22]): 4
C=CS(=O)(=O)Nc1ccc2[nH]nc(-c3ccncc3)c2c1 | 17 | 120 |  | 7 (≈ 2.1 µg/mL) | 1300 | 7.5 | > 10000 | 2.2 | 8 |  | 470 |  | Activity [25]: Active; Selectivity ratio (Homo sapiens [27]): 8; Selectivity ratio (Homo sapiens [5]): 8; Selectivity ratio (Homo sapiens [9]): 8; Selectivity ratio (Homo sapiens [14]): 8
C=CC(=O)Nc1ccccc1Nc1nc(Nc2ccnn2C)ncc1C | 47 | 66 | 19 | 990 (≈ 346 µg/mL) | 240 | 39 | 260 | 2.1 |  |  | 280 | 33 | 
CCS(=O)(=O)N1CCc2cnc(NC3CCOCC3)nc2C1 | > 10000 | 10000 |  |  |  | 9000 |  |  |  |  | > 30000 |  | 
C=CS(=O)(=O)N1CCc2cnc(NC3CCOCC3)nc2C1 | 220 | 240 |  | 760 (≈ 247 µg/mL) |  | 370 | > 10000 | 1 | 2 | 2 | 1100 |  | Activity [25]: Active; Stability [16]: Stable; Stability [28]: Stable; T1/2 [19]: 0.257 h
C=CC(=O)Nc1ccccc1Nc1cc(NC2CCOCC2)ncc1Cl | 60 | 120 | 24 | 40 (≈ 14.9 µg/mL) | 680 | 42 | > 10000 | 2.5 | 2 | 2 | 400 | 270 | 
C=CC(=O)Nc1ccccc1Nc1nc(NC2CCOCC2)ncc1C | 88 | 170 | 13 | 170 (≈ 60.1 µg/mL) | 470 | 77 | > 10000 | 2 | 2 | 2 | 740 | 59 | 
CNC(=O)c1ccc(F)cc1Nc1cc(Nc2cc(C)nn2C)ncc1C(F)(F)F | 340 | 8700 |  | 15 (≈ 6.34 µg/mL) | 1400 | 44 | > 10000 | 3.8 |  |  | 5100 |  | Selectivity ratio (Homo sapiens [1]): 10; Selectivity ratio (Homo sapiens [29]): 10; Selectivity ratio (Homo sapiens [26]): 10; Selectivity ratio (Homo sapiens [27]): 10; Selectivity ratio (Homo sapiens [22]): 10; Selectivity ratio (Homo sapiens [30]): 10; Selectivity ratio (Homo sapiens [5]): 10; Selectivity ratio (Homo sapiens [31]): 10; Selectivity ratio (Homo sapiens [14]): 10; Selectivity ratio (Homo sapiens [32]): 10
O=C(Nc1ccc2[nH]nc(-c3ccncc3)c2c1)[C@@H]1CCN(CC(=O)N2CCN(c3ccc(-c4ncccn4)cc3)CC2)C1 |  |  |  | < 2.1 | 70 |  |  | 3.2 |  |  |  |  | 
COc1cc(O)c2c(c1)/C=C/C[C@H](O)[C@@H](O)C(=O)/C=C/C[C@H](C)OC2=O | 3700 | 1600 |  | 47 (≈ 17 µg/mL) | 4100 | 5100 | 3400 | 1.6 |  |  | 5700 |  | 
